Active and inactive are the calls of the source.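 Rule for the calls: active = mean EC50 at or below 20 µM; inactive = the rest.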
target: CHO-XBP1 luciferase reporter, IRE1-XBP1 activation, luminescence; assay: activators of IRE1-XBP1 adaptive UPR arm, SAR follow-up, counter-screen for apoptotic UPR arm activator project, CHO-XBP1 cells, luminescence, set 3 (AID 602416)
Procedure, shortened: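 Material: CHO cells stably expressing XBP1 luciferase reporter, IRE1-XBP1 arm | Probe or stimulus: Test wells lacking tunicamycin | Times: Compound exposure 6 h at 37 °C | Detection: Steady-Glo luminescence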

**Q.** `CC(C)(C)C1CCN(S(=O)(=O)c2ccc(NC(=O)c3ccc([N+](=O)[O-])o3)cc2)CC1` was tested. Which EC50 did it give?
**A.** > 80 µM (inactive)

**Q.** How did the EC50 turn out when `O=C(Nc1ccc(S(=O)(=O)N2CCC(F)CC2)cc1)c1ccc([N+](=O)[O-])o1` was run?
**A.** > 80 µM (inactive)

**Q.** With `CC1(C)CCN(S(=O)(=O)c2ccc(NC(=O)c3ccc([N+](=O)[O-])o3)cc2)CC1` as the compound, how does the EC50 read?
**A.** > 80 µM (inactive)

**Q.** For `O=C(Nc1ccc(S(=O)(=O)N2CCC(Cl)CC2)cc1)c1ccc([N+](=O)[O-])o1`, which EC50 is on record?
**A.** > 80 µM (inactive)

**Q.** Which EC50 does the source give for `CC1CCN(S(=O)(=O)c2ccc(NC(=O)c3ccc([N+](=O)[O-])o3)cc2)CC1` here?
**A.** > 80 µM (inactive)

**Q.** For `O=C(Nc1ccc(S(=O)(=O)N2CCCCC2)cc1)c1ccc([N+](=O)[O-])o1`, which EC50 is on record?
**A.** > 80 µM (inactive)

Source: PubChem BioAssay AID602416 (Sanford-Burnham Center for Chemical Genomics, 2012)
